Article PMC7065716 (International Journal of Nanomedicine, 2020)
Several values for one entry are separate records, joined by “and”; a condition that tells them apart may be missing. Equal values may be shown once. Where a name gives a salt, the structure may show the parent alone.

Assays:
[1] = tested on: anti-cyclic citrullinated peptide antibody (anti-CCP); assay: CFA-induced RA in rats: serum anti-CCP; type: in vivo, female Wister albino rats; conditions: treated day 13-27, serum day 28
Procedure, shortened: (§1)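 Arthritis induced as three 0.4 mL subcutaneous plantar CFA injections (days 1, 4, 7); treatments given days 13–27 as topical gel 1 g/day on 4 cm2 shaved dorsum or oral 10 mg/kg/day. Eight rats per group. Day 28, 24 h after last dose, retro-orbital blood under diethyl ether; serum separated at 3000 rpm for 30 min, stored −20°C, assayed by ELISA kit. One-way ANOVA with Tukey test.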

[2] = tested on: CFA-induced RA in rats; assay: CFA-induced RA in rats: radiographic analysis; type: in vivo, female Wister albino rats; conditions: day 28
[3] = tested on: IL-6; assay: CFA-induced RA in rats: serum IL-6; type: in vivo, female Wister albino rats; conditions: treated day 13-27, serum day 28, listed as oral DH
Procedure, shortened: as §1

[4] = cited from earlier work
[5] = tested on: CFA-induced RA in rats; assay: CFA-induced RA in rats: histopathology of knee joints, spleen and liver; type: in vivo, female Wister albino rats; conditions: H&E
Procedure, shortened: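 CFA (0.4 mL) injected subcutaneously into hind-limb plantar surface on days 1, 4 and 7 in female rats, 180–200 g, 8 per group. From day 13 to 27: topical gel 1 g/day on 4 cm2 shaved dorsum, oral 10 mg/kg/day, or reference oral drug 0.1 mg/kg/day. On day 28, under pentobarbitone 50 mg/kg i.p., three knee joints per group plus spleen and liver fixed in 10% formalin saline for 24 h, H&E-stained and read by pathologist.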

[6] = tested on: cartilage oligomeric matrix protein (COMP); assay: CFA-induced RA in rats: serum COMP; type: in vivo, female Wister albino rats; conditions: treated day 13-27, serum day 28
Procedure, shortened: as §1

[7] = In vitro DH release; type: physicochemical; conditions: dialysis bag, pH 5.5, 37 °C
Procedure, shortened: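 Formulation or free drug solution (3 mg drug equivalent) held in a cellophane dialysis bag (MWCO 12,000) wrapped on a cylinder. Bag placed in 30 mL PBS, pH 5.5, at 37 ± 0.5 °C, stirred 50 rpm. 3 mL sampled at 1, 2, 3, 5, 6, 7 and 8 h and replaced. UV read at 292 nm. Run in triplicate, mean ± SD, cumulative % released.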

[8] = Ex vivo skin permeation; type: in vitro ADME, rat
Procedure, shortened: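 Franz cell, 5.0 cm2 permeation area, 100 mL distilled-water receiver. Shaved rat skin mounted stratum corneum up. Donor: vesicle formulation equivalent to 3 mg drug, or drug solution as control. Run at 37 ± 2 °C, 100 rpm, 24 h, sampling at 1–24 h with medium replaced. UV read at 292. Lag time from x-intercept of the linear portion of the cumulative µg/cm2-versus-time plot; Jss (µg/cm2/h) and Kp (cm/h) calculated.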

[9] = Pharmacokinetic analysis in rats; type: in vivo; conditions: Wister albino, rat, plasma, 10 mg/kg
Procedure, shortened: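 Rats (200–250 g, six per group) fasted 10 h, then dosed 10 mg/kg by oral gavage or as 1 g gel on 4 cm2 shaved dorsum. Retro-orbital blood (0.5 mL, heparinized) taken 0.25–24 h; plasma stored −20°C. Plasma spiked with internal standard, extracted with tert-butyl methyl ether, reconstituted in acetonitrile:0.1% formic acid (80:20), analysed by LC-MS/MS on C18. Non-compartmental analysis; AUC by trapezoidal rule.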

CN(Cc1cnc2nc(N)nc(N)c2n1)c1ccc(C(=O)N[C@@H](CCC(=O)O)C(=O)O)cc1 [MTX, methotrexate]
Anti-CCP (serum) [1]: 4.00 ± 0.03^a, b, c ng/mL | radiographic findings [2]: almost normal soft tissue with disappearance of inflammatory signs

CN(C)[C@@H](CCOc1cccc2ccccc12)c1ccccc1 [DH, Dapoxetine hydrochloride]
IL-6 (serum) [3]: no significant effect | elimination half-life [4]: 1.31 h | knee joint histopathology [5]: rough cerrated articular surface | liver histopathology [5]: marked congestion of central veins | spleen histopathology [5]: marked activation in the macrophage in the white pulb | COMP (serum) [6]: 70.30 ± 5.73^a, b, c, d, e pg/mL | Anti-CCP (serum) [1]: 4.64 ± 0.15^a, b, c, d, e ng/mL | DH released in the first 3 h [7]: approximately 95% | Papp ([8]; rat): 0.944 ×10⁻⁶ cm/s | Lag Time ([8]; rat skin, Franz cell): 91.10 ± 20.67 min | Y5: Q24, cumulative amount permeated/unit area in 24 h ([8]; rat skin, Franz cell, 37 °C, 24 h): 135.6±17.0 µg/cm2 | Jss (drug flux, steady state) ([8]; rat skin, Franz cell, listed as DH solution): 5.6±0.7 µg/cm2.h and 5.65± 0.71 µg/cm2.h | AUC(0-inf) ([9]; oral): 734 ng·h/mL | Cmax ([9]; oral): 198 ng/mL | AUC(0-inf) ([9]; po): 734 ± 51.1 ng·h/mL | AUC(0-t) ([9]; po): 701 ± 25.8 ng·h/mL | Cmax ([9]; po): 198 ± 16.4 ng/mL | MRT ([9]; po): 5.74 ± 1.56 h | Tmax ([9]; po): 1.5 ± 0.06 h | half-life ([9]; po): 328 ± 172 min | radiographic findings [2]: significant and comparable inhibition of soft tissues swelling
